Reference: ChEMBL document CHEMBL1629441, “Synthesis, in vitro and in vivo biological evaluation, and comprehensive understanding of structure-activity relationships of dipeptidyl boronic acid proteasome inhibitors constructed from β-amino acids” (J Med Chem, 2010)

What was measured:
[1] = Inhibition of human 20S proteasome chymotrypsin-like activity by fluorimetric assay
Method in brief: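 Human 20S proteasome preincubated with test compound, then Suc-Leu-Leu-Val-Tyr-AMC hydrolysis monitored 1 h at 37 °C by fluorescence (excitation 360 nm, 465 nm). Buffer pH 7.5: 20 mM Tris, 1 mM DTT, 10% glycerol, 0.02% (w/v) SDS; DMSO 3% (v/v) final. IC50 from five concentrations, each in duplicate; bortezomib standard.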

[2] = system: BXPC-3; assay: Cytotoxicity against human BxPC3 cells after 72 hrs by MTT assay; format: functional, cell-based; settings: BXPC-3, 72 h
Method in brief: (§1)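 MTT growth assay: 3000 cells per well seeded, after 24 h exposed to 10 drug concentrations for 72 h, then MTT (5 mg/mL stock) 4 h at 37 °C. Formazan dissolved in DMSO, absorbance at 540 nm. Points in triplicate; IC50 is mean of at least three independent determinations. Cells grown at 37 °C, 5% CO2 with FBS.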

[3] = system: SW480; assay: Cytotoxicity against human SW480 cells after 72 hrs by MTT assay; format: functional, cell-based; settings: SW480, 72 h; method in brief: as §1
[4] = system: A549; assay: Cytotoxicity against human A549 cells after 72 hrs by MTT assay; format: functional, cell-based; settings: A549, 72 h; method in brief: as §1
[5] = system: PC-3; assay: Cytotoxicity against human PC3 cells after 72 hrs by MTT assay; format: functional, cell-based; settings: PC-3, 72 h; method in brief: as §1
[6] = system: SK-OV-3; assay: Cytotoxicity against human SKOV3 cells after 72 hrs by MTT assay; format: functional, cell-based; settings: SK-OV-3, 72 h; method in brief: as §1
[7] = system: HepG2; assay: Cytotoxicity against human HepG2 cells after 72 hrs by MTT assay; format: functional, cell-based; settings: HepG2, 72 h; method in brief: as §1
[8] = system: HL-60; assay: Cytotoxicity against human HL60 cells after 72 hrs by MTT assay; format: functional, cell-based; settings: HL-60, 72 h; method in brief: as §1
[9] = Cytotoxicity against human RPMI18226 cells after 72 hrs by MTT assay; format: functional, cell-based; settings: RPMI18226, 72 h; method in brief: as §1
[10] = Mean residence time (0-t) in Sprague-Dawley rat at 1 mg/kg, ig; format: ADME, organism-based; parameters: dose 1 mg/kg, route intragastric; settings: in vivo, po
Method in brief: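 Male SD rats dosed intragastrically at 1.0 mg/kg from 0.5 mg/mL solution in 1% ethanol, 1% Tween80, 98% buffered saline. Heparinized blood (n = 4) centrifuged 4000 rpm, 5 min, 4 °C; plasma lower limit of detection 5 ng/mL.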

[11] = Mean residence time (0-t) in Sprague-Dawley rat at 1 mg/kg, iv; format: ADME, organism-based; parameters: dose 1 mg/kg, route intravenous; settings: in vivo
Method in brief: (§2)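 Male SD rats given single 1.0 mg/kg iv bolus of solution (0.5 mg/mL) in 1% ethanol, 1% Tween80, 98% buffered saline. Heparinized blood samples (n = 4) centrifuged 4000 rpm, 5 min, 4 °C; plasma concentrations used to derive PK parameters.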

[12] = system: Rattus norvegicus; assay: Toxicity in Sprague-Dawley rat assessed as incidence of mortality at 1 mg/kg, iv after 10 hrs; format: organism-based; parameters: dose 1 mg/kg, route intravenous; settings: in vivo
Method in brief: (§3)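 Male SD rats dosed once at 1.0 mg/kg, iv bolus or intragastric, during the PK study. Dosing solution 0.5 mg/mL in 1% ethanol, 1% Tween80, 98% buffered saline. Animals observed for death and toxic reactions over 10 h. n = 4 per PK group.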

[13] = system: Rattus norvegicus; assay: Toxicity in Sprague-Dawley rat assessed as incidence of mortality at 1 mg/kg, ig after 10 hrs; format: organism-based; parameters: dose 1 mg/kg, route intragastric; settings: in vivo, po; method in brief: as §3
[14] = Tmax in Sprague-Dawley rat at 1 mg/kg, iv; format: ADME, organism-based; parameters: dose 1 mg/kg, route intravenous; settings: in vivo; method in brief: as §2
[15] = Cmax in Sprague-Dawley rat at 1 mg/kg, iv; format: ADME, organism-based; parameters: dose 1 mg/kg, route intravenous; settings: in vivo; method in brief: as §2
[16] = AUC (0-t) in Sprague-Dawley rat at 1 mg/kg, iv; format: ADME, organism-based; parameters: dose 1 mg/kg, route intravenous; settings: plasma; method in brief: as §2
[17] = Terminal half life in Sprague-Dawley rat at 1 mg/kg, iv; format: ADME, organism-based; parameters: dose 1 mg/kg, route intravenous; settings: in vivo; method in brief: as §2
[18] = Apparent volume of distribution in Sprague-Dawley rat at 1 mg/kg, iv; format: ADME, organism-based; parameters: dose 1 mg/kg, route intravenous; settings: in vivo, read-out: Vz; method in brief: as §2
[19] = Systemic clearance in Sprague-Dawley rat at 1 mg/kg, iv; format: ADME, organism-based; parameters: dose 1 mg/kg, route intravenous; settings: in vivo; method in brief: as §2

## CC(C)C[C@H](NC(=O)[C@H](Cc1ccccc1)NC(=O)c1cnccn1)B(O)O [BORTEZOMIB]
[1]; read-out: IC50
  IC50: 1.54 nM
[2]
  IC50: 19.4 nM
[3]
  IC50: 12.3 nM
[4]
  IC50: 13.9 nM
[5]
  IC50: 8.3 nM
[6]
  IC50: 66.8 nM
[7]
  IC50: 25.2 nM
[8]
  IC50: 3.5 nM
[9]
  IC50: 3.5 nM
[10]
  MRT last: 7.69 h
[11]
  MRT last: 1.4 h
[12]
  Activity: Toxic
[13]
  Activity: Toxic

## CCCC[C@H](NC(=O)CC(NC(=O)c1ccccc1)c1cccc(F)c1)B(O)O (stereo partly drawn)
[1]; read-out: IC50
  IC50: 1250 nM

## Cc1ccc(C[C@H](NC(=O)CC(NC(=O)c2ccccc2)c2cccc(F)c2)B(O)O)cc1 (stereo partly drawn)
[1]; read-out: IC50
  IC50: 501 nM

## CC(C)C[C@H](NC(=O)CC(NC(=O)c1ccccc1)c1ccccc1F)B(O)O (stereo partly drawn)
[1]; read-out: IC50
  IC50: 38.9 nM

## COc1cccc(C(CC(=O)N[C@@H](CC(C)C)B(O)O)NC(=O)c2ccccc2)c1 (stereo partly drawn)
[1]; read-out: IC50
  IC50: 46.7 nM

## CC(=O)NC(CC(=O)N[C@@H](CC(C)C)B(O)O)c1cccc(F)c1 (stereo partly drawn)
[1]
  IC50: Not Active

## O=C(CC(NC(=O)c1ccccc1)c1cccc(F)c1)N[C@@H](CC1CCCCC1)B(O)O (stereo partly drawn)
[1]
  IC50: Not Active

## O=C(CC(NC(=O)c1ccccc1)c1cccc(Cl)c1)N[C@@H](Cc1ccccc1)B(O)O (stereo partly drawn)
[1]; read-out: IC50
  IC50: 1620 nM

## COc1cccc(C(CC(=O)N[C@@H](Cc2ccccc2F)B(O)O)NC(=O)c2cccnc2)c1 (stereo partly drawn)
[1]; read-out: IC50
  IC50: 602 nM

## O=C(CC(NC(=O)c1ccccc1)c1cccc(F)c1)N[C@@H](Cc1ccccc1F)B(O)O (stereo partly drawn)
[1]; read-out: IC50
  IC50: 301 nM

## COc1cccc(C(CC(=O)N[C@@H](CC(C)C)B(O)O)NC(=O)[C@H]2CCCc3ccccc32)c1 (stereo partly drawn)
[1]; read-out: IC50
  IC50: 28.1 nM

## CC(C)C[C@H](NC(=O)CC(NC(=O)c1ccc2ccccc2c1)c1cccc(F)c1)B(O)O (stereo partly drawn)
[1]; read-out: IC50
  IC50: 3.01 nM
[2]
  IC50: 3540 nM
[3]
  IC50: 2380 nM
[4]
  IC50: 2020 nM
[5]
  IC50: 2990 nM
[6]
  IC50: 8770 nM
[7]
  IC50: 6990 nM
[8]
  IC50: 530 nM
[9]
  IC50: 330 nM
[14]
  Tmax: 1.8 min
[15]
  Cmax: 5790 ng/mL
[16]
  AUC(0-t): 1710 ng·h/mL
[11]
  MRT last: 1.4 h
[17]
  half-life: 4.5 h
[18]
  Vd: 3.9 L/kg
[19]
  clearance: 9.6 mL/min/kg
[12]
  Activity: Non-toxic
[13]
  Activity: Non-toxic

## CCCC[C@H](NC(=O)CC(NC(=O)c1ccccc1)c1cccc(Cl)c1)B(O)O (stereo partly drawn)
[1]; read-out: IC50
  IC50: 316 nM

## O=C(CC(NC(=O)c1ccccc1)c1cccc(F)c1)N[C@@H](Cc1ccc(F)cc1)B(O)O (stereo partly drawn)
[1]; read-out: IC50
  IC50: 75.8 nM

## Cc1ccccc1C[C@H](NC(=O)CC(NC(=O)c1ccccc1)c1cccc(Cl)c1)B(O)O (stereo partly drawn)
[1]
  IC50: Not Active

## Cc1ccc(C[C@H](NC(=O)CC(NC(=O)c2ccccc2)c2cccc(Cl)c2)B(O)O)cc1 (stereo partly drawn)
[1]; read-out: IC50
  IC50: 1150 nM

## COc1cccc(C(CC(=O)N[C@@H](Cc2cccc(C)c2)B(O)O)NC(=O)c2cccnc2)c1 (stereo partly drawn)
[1]; read-out: IC50
  IC50: 1770 nM

## COc1cccc(C(CC(=O)N[C@@H](CC(C)C)B(O)O)NC(C)=O)c1 (stereo partly drawn)
[1]
  IC50: Not Active

## COc1cccc(C(CC(=O)N[C@@H](Cc2ccc(C)cc2)B(O)O)NC(=O)c2cccnc2)c1 (stereo partly drawn)
[1]; read-out: IC50
  IC50: 930 nM

## Cc1cccc(C(CC(=O)N[C@@H](CC(C)C)B(O)O)NC(=O)c2cccnc2)c1 (stereo partly drawn)
[1]; read-out: IC50
  IC50: 50.1 nM

## CC(C)C[C@H](NC(=O)CC(NC(=O)c1cccnc1)c1cccc(Cl)c1)B(O)O (stereo partly drawn)
[1]; read-out: IC50
  IC50: 22.9 nM

## COc1cccc(C(CC(=O)N[C@@H](CC(C)C)B(O)O)NC(=O)c2cccc3c2CCCC3)c1 (stereo partly drawn)
[1]; read-out: IC50
  IC50: 158 nM

## COc1ccc(C(CC(=O)N[C@@H](CC(C)C)B(O)O)NC(=O)c2ccccc2)cc1 (stereo partly drawn)
[1]; read-out: IC50
  IC50: 32.8 nM

## CC(C)C[C@H](NC(=O)CC(NC(=O)c1cccnc1)c1ccc(F)cc1)B(O)O (stereo partly drawn)
[1]; read-out: IC50
  IC50: 590 nM

## CC(C)C[C@H](NC(=O)CC(NC(=O)c1ccccc1)c1cccc(F)c1)B(O)O (stereo partly drawn)
[1]; read-out: IC50
  IC50: 19 nM

## CC(C)C[C@H](NC(=O)CC(NC(=O)c1ccccc1)c1ccc(F)cc1)B(O)O (stereo partly drawn)
[1]; read-out: IC50
  IC50: 34.6 nM

## Cc1ccccc1C(CC(=O)N[C@@H](CC(C)C)B(O)O)NC(=O)c1ccccc1 (stereo partly drawn)
[1]; read-out: IC50
  IC50: 1250 nM

## CC(C)C[C@H](NC(=O)CC(NC(=O)c1ccccc1)c1ccc([N+](=O)[O-])cc1)B(O)O (stereo partly drawn)
[1]; read-out: IC50
  IC50: 35.4 nM

## CC(C)C[C@H](NC(=O)CC(NC(=O)c1ccccc1)c1ccccc1Cl)B(O)O (stereo partly drawn)
[1]; read-out: IC50
  IC50: 89.1 nM

## CC(C)C[C@H](NC(=O)CC(NC(=O)c1ccccc1)c1ccccc1[N+](=O)[O-])B(O)O (stereo partly drawn)
[1]
  IC50: Not Active

## O=C(CC(NC(=O)c1ccccc1)c1cccc(F)c1)N[C@@H](Cc1cccc(F)c1)B(O)O (stereo partly drawn)
[1]; read-out: IC50
  IC50: 131 nM

## COc1cccc(C(CC(=O)N[C@@H](Cc2cccc(F)c2)B(O)O)NC(=O)c2cccnc2)c1 (stereo partly drawn)
[1]; read-out: IC50
  IC50: 89.1 nM

## CC(C)C[C@H](NC(=O)CC(NC(=O)c1cccnc1)c1ccccc1[N+](=O)[O-])B(O)O (stereo partly drawn)
[1]
  IC50: Not Active

## COc1cccc(C(CC(=O)N[C@@H](Cc2ccc(F)cc2)B(O)O)NC(=O)c2cccnc2)c1 (stereo partly drawn)
[1]; read-out: IC50
  IC50: 63 nM

## O=C(CC(NC(=O)c1ccccc1)c1cccc(F)c1)N[C@@H](Cc1ccccc1)B(O)O (stereo partly drawn)
[1]; read-out: IC50
  IC50: 1200 nM

## CC(C)C[C@H](NC(=O)CC(NC(=O)c1ccccc1)c1cccc([N+](=O)[O-])c1)B(O)O (stereo partly drawn)
[1]; read-out: IC50
  IC50: 42.6 nM

## CC(C)C[C@H](NC(=O)CC(NC(=O)c1cccc2c1CCCC2)c1cccc(Cl)c1)B(O)O (stereo partly drawn)
[1]; read-out: IC50
  IC50: 190 nM

## Cc1ccccc1C[C@H](NC(=O)CC(NC(=O)c1ccccc1)c1cccc(F)c1)B(O)O (stereo partly drawn)
[1]
  IC50: Not Active

## CC(C)C[C@H](NC(=O)CC(NC(=O)c1cccnc1)c1ccccc1F)B(O)O (stereo partly drawn)
[1]; read-out: IC50
  IC50: 1100 nM
